Source: ChEMBL document CHEMBL1795275, “Substituted benzoxazinones as potent positive allosteric AMPA receptor modulators: part II” (Bioorg Med Chem Lett, 2011)
pKi: −log10 of the molar value. Active and inactive are the calls of the source. No cut-off for these calls is given here.

Key:
Rattus norvegicus [1] = organism: Rattus norvegicus; assay: Positive allosteric modulation of AMPA receptor in rat embryonic hippocampal neurons assessed as concentration required to double glutamate-induced steady-state current by patch clamp electrophysiology assay; details: Hippocampus
[2] = Displacement of [3H]-AMPAKINE from AMPA receptor in rat forebrain cell membranes; design: species or system Membrane
Rattus norvegicus [3] = organism: Rattus norvegicus; assay: Positive allosteric modulation of AMPA receptor in rat hippocampal slices assessed as increase of fEPSP-induced current amplitude at 3 uM; format: tissue-based; details: Hippocampus
Procedure, shortened: (§1)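 Field recordings in in vitro hippocampal slices. Result is the percent rise in fEPSP amplitude, measured at the stated compound concentration.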

Rattus norvegicus [4] = organism: Rattus norvegicus; assay: Positive allosteric modulation of AMPA receptor in rat hippocampal slices assessed as increase of fEPSP-induced current amplitude at 10 uM; format: tissue-based; details: Hippocampus; procedure, shortened: as §1
Rattus norvegicus [5] = organism: Rattus norvegicus; assay: Positive allosteric modulation of AMPA receptor in rat hippocampal slices assessed as increase of fEPSP-induced current amplitude at 30 uM; format: tissue-based; details: Hippocampus; procedure, shortened: as §1
Rattus norvegicus [6] = organism: Rattus norvegicus; assay: Positive allosteric modulation of AMPA receptor in rat hippocampal slices assessed as increase of fEPSP-induced current amplitude at 1 uM; format: tissue-based; details: Hippocampus; procedure, shortened: as §1
Rattus norvegicus [7] = organism: Rattus norvegicus; assay: Ratio of compound to CX614 for AMPA receptor in rat embryonic hippocampal neurons assessed as concentration required to double glutamate-induced steady-state current; details: Hippocampus
Rattus norvegicus [8] = organism: Rattus norvegicus; assay: Positive allosteric modulation of AMPA receptor in rat hippocampal slices assessed as increase of fEPSP-induced current amplitude at 0.3 uM; format: tissue-based; details: Hippocampus; procedure, shortened: as §1

| Structure (SMILES) | CD (Rattus norvegicus [1]) | Activity (Rattus norvegicus [3]) [%] | pKi [2] | also measured |
| --- | --- | --- | --- | --- |
| N#Cc1cnn(CCN2COc3cc4c(cc3C2=O)OC2CCCN2C4=O)c1 (configuration not stated) | 0.04 µM | 29 | 6.00 |  |
| N#Cc1cccc(CCN2COc3cc4c(cc3C2=O)OC2CCCN2C4=O)c1 (configuration not stated) | 0.027 µM | 16 | 5.52 |  |
| N#Cc1ccnn1CCN1COc2cc3c(cc2C1=O)OC1CCCN1C3=O (configuration not stated) | 0.045 µM | 16 | 4.66 |  |
| COc1cccc(CCN2COc3cc4c(cc3C2=O)OC2CCCN2C4=O)c1 (configuration not stated) | 14 µM |  | 4.16 |  |
| O=C1c2cc3c(cc2OCN1CCn1cnc([N+](=O)[O-])n1)C(=O)N1CCCC1O3 (configuration not stated) | 0.01 µM | 14 | 5.38 |  |
| O=C1c2cc3c(cc2OCN1CCc1cccc(Cl)c1)C(=O)N1CCCC1O3 (configuration not stated) | 0.02 µM |  | 5.74 | Activity (Rattus norvegicus [5]): 7% |
| O=C1c2cc3c(cc2OCN1Cc1ccccc1)C(=O)N1CCCC1O3 (configuration not stated) | 6 µM |  |  |  |
| O=C1c2cc3c(cc2OCN1CCc1cccc([N+](=O)[O-])c1)C(=O)N1CCCC1O3 (configuration not stated) | 0.015 µM | 8 | 5.44 |  |
| O=C1c2cc3c(cc2OCN1CCn1cc([N+](=O)[O-])cn1)C(=O)N1CCCC1O3 (configuration not stated) | 0.0065 µM |  | 6.62 | Activity (Rattus norvegicus [6]): 29% |
| O=C1c2cc3c(cc2OCN1CCc1cc(F)cc(F)c1)C(=O)N1CCCC1O3 (configuration not stated) | 0.005 µM | 16 | 6.52 | Ratio (Rattus norvegicus [7]): 460 |
| N#Cc1ccn(CCN2COc3cc4c(cc3C2=O)OC2CCCN2C4=O)n1 (configuration not stated) | 0.1 µM | 10 | 4.74 |  |
| O=C1c2cc3c(cc2OCN1CCCc1ccccc1)C(=O)N1CCCC1O3 (configuration not stated) | 3.6 µM |  |  |  |
| O=C1c2cc3c(cc2OCN1CCc1cccc(F)c1)C(=O)N1CCCC1O3 (configuration not stated) | 0.011 µM | 16 | 6.30 |  |
| O=C1c2cc3c(cc2OCN1c1ccccc1)C(=O)N1CCCC1O3 (configuration not stated) | inactive |  |  |  |
| O=C1c2cc3c(cc2OCN1CCc1ccccc1F)C(=O)N1CCCC1O3 (configuration not stated) | 5.4 µM |  | 4.44 |  |
| O=C1c2cc3c(cc2OCN1CCc1cccc(C(F)(F)F)c1)C(=O)N1CCCC1O3 (configuration not stated) | 0.2 µM |  | 5.60 | Activity (Rattus norvegicus [5]): 1% |
| O=C1c2cc3c(cc2OCN1CCc1cccc(OC(F)(F)F)c1)C(=O)N1CCCC1O3 (configuration not stated) | 3 µM |  | 4.89 |  |
| NC(=S)c1cccc(CCN2COc3cc4c(cc3C2=O)OC2CCCN2C4=O)c1 (configuration not stated) | 0.4 µM |  |  | Activity (Rattus norvegicus [4]): 5% |
| O=C1c2cc3c(cc2OCN1CCc1ccc(F)cc1)C(=O)N1CCCC1O3 (configuration not stated) | 1.2 µM |  |  | Activity (Rattus norvegicus [5]): 6% |
| O=C1c2cc3c(cc2OC2CCCN12)OCCO3 (configuration not stated) | 2.3 µM |  |  |  |
| C[C@@H]1CN2C(=O)c3cc4c(cc3O[C@H]2O1)OCO4 | 200 µM |  |  |  |
| O=C1c2cc3c(cc2OCN1CCc1cccc(Br)c1)C(=O)N1CCCC1O3 (configuration not stated) | 1.6 µM |  | 3.82 |  |
| C[C@H]1CN2C(=O)c3cc4c(cc3O[C@@H]2O1)OCO4 | 2 µM |  |  |  |
| O=C1c2cc3c(cc2OCN1CCc1ccccc1Cl)C(=O)N1CCCC1O3 (configuration not stated) | 7.1 µM |  |  |  |
| NC(=O)c1cccc(CCN2COc3cc4c(cc3C2=O)OC2CCCN2C4=O)c1 (configuration not stated) | 5 µM |  | 3.21 |  |
| O=C1c2cc3c(cc2OCN1CCc1ccc(Cl)cc1)C(=O)N1CCCC1O3 (configuration not stated) | > 40 µM |  |  |  |

Now from value to compound, other results behind:

| CD (Rattus norvegicus [1]) | Activity (Rattus norvegicus [3]) [%] | Structure (SMILES) | pKi [2] | also measured |
| --- | --- | --- | --- | --- |
| 1.8 µM |  | N#CNCCN1COc2cc3c(cc2C1=O)OC1CCCN1C3=O (configuration not stated) | 4.29 | Activity (Rattus norvegicus [4]): 2% |
| 0.032 µM |  | O=C1c2cc3c(cc2OCN1CCc1cccs1)C(=O)N1CCCC1O3 (configuration not stated) | 5.70 |  |
| 0.29 µM | 12 | CSCCN1COc2cc3c(cc2C1=O)OC1CCCN1C3=O (configuration not stated) | 4.77 |  |
| 0.32 µM | 6 | CS(=O)(=O)CCN1COc2cc3c(cc2C1=O)OC1CCCN1C3=O (configuration not stated) | 4.70 |  |
| 1.2 µM |  | COCCN1COc2cc3c(cc2C1=O)OC1CCCN1C3=O (configuration not stated) | 4.39 | Activity (Rattus norvegicus [4]): 14% |
| 0.11 µM |  | N#CCCCCN1COc2cc3c(cc2C1=O)OC1CCCN1C3=O (configuration not stated) | 5.35 | Activity (Rattus norvegicus [4]): 22% |
| 0.16 µM |  | O=C1c2cc3c(cc2OCN1CCn1ccnn1)C(=O)N1CCCC1O3 (configuration not stated) | 5.29 | Activity (Rattus norvegicus [6]): 8% |
| 0.02 µM | 32 | O=C1c2cc3c(cc2OCN1CCn1cc(Br)cn1)C(=O)N1CCCC1O3 (configuration not stated) | 5.60 |  |
| 5.1 µM |  | O=C1c2cc3c(cc2OCN1CCc1c[nH]cn1)C(=O)N1CCCC1O3 (configuration not stated) | 3.65 |  |
| 0.6 µM |  | O=C1c2cc3c(cc2OCN1CCc1ccccn1)C(=O)N1CCCC1O3 (configuration not stated) | 3.89 | Activity (Rattus norvegicus [5]): 15% |
| 0.0007 µM |  | O=C1c2cc3c(cc2OCN1CCn1cnc([N+](=O)[O-])c1)C(=O)N1CCCC1O3 (configuration not stated) | 7.22 | Ratio (Rattus norvegicus [7]): 3000; Activity (Rattus norvegicus [8]): 19% |
| 1.8 µM |  | Cc1nccn1CCN1COc2cc3c(cc2C1=O)OC1CCCN1C3=O (configuration not stated) | 3.64 |  |
| 0.4 µM | 4 | O=C1c2cc3c(cc2OCN1CCc1ccon1)C(=O)N1CCCC1O3 (configuration not stated) | 4.39 |  |
| 0.0037 µM |  | O=C1c2cc3c(cc2OCN1CCn1cc(Cl)cn1)C(=O)N1CCCC1O3 (configuration not stated) | 6.48 | Activity (Rattus norvegicus [6]): 23% |
| 1.3 µM |  | O=C1c2cc3c(cc2OCN1CCO)C(=O)N1CCCC1O3 (configuration not stated) | 4.48 |  |
| 0.064 µM | 15 | O=C1c2cc3c(cc2OCN1CCn1cccn1)C(=O)N1CCCC1O3 (configuration not stated) | 5.29 |  |
| 0.33 µM |  | CN(CCCN1COc2cc3c(cc2C1=O)OC1CCCN1C3=O)S(C)(=O)=O (configuration not stated) | 4.47 | Activity (Rattus norvegicus [4]): 9% |

| CD (Rattus norvegicus [1]) | Activity (Rattus norvegicus [3]) [%] | Structure (SMILES) | pKi [2] | also measured |
| --- | --- | --- | --- | --- |
| 0.5 µM |  | N#CCN1COc2cc3c(cc2C1=O)OC1CCCN1C3=O (configuration not stated) | 4.77 | Activity (Rattus norvegicus [4]): 10% |
| 0.25 µM | 3 | O=C1c2cc3c(cc2OCN1CCc1ccccc1)C(=O)N1CCCC1O3 (configuration not stated) | 5.10 | Activity (Rattus norvegicus [5]): 19% |
| 0.063 µM | 31 | O=C1c2cc3c(cc2OCN1CCn1cncn1)C(=O)N1CCCC1O3 (configuration not stated) | 5.68 |  |
| 0.02 µM | 15 | O=C1c2cc3c(cc2OCN1CCc1ccsc1)C(=O)N1CCCC1O3 (configuration not stated) | 6.57 |  |
| 0.05 µM |  | O=C1c2cc3c(cc2OCN1CCn1ccnc1)C(=O)N1CCCC1O3 (configuration not stated) | 5.18 | Activity (Rattus norvegicus [4]): 38% |
| 0.33 µM | 10 | CS(=O)(=O)NCCN1COc2cc3c(cc2C1=O)OC1CCCN1C3=O (configuration not stated) | 5.08 |  |
| 0.08 µM | 16 | [N-]=[N+]=NCCN1COc2cc3c(cc2C1=O)OC1CCCN1C3=O (configuration not stated) | 5.23 |  |
| 0.11 µM | 14 | C[S+]([O-])CCN1COc2cc3c(cc2C1=O)OC1CCCN1C3=O (configuration not stated) | 4.89 |  |
| 0.6 µM |  | N#CCCN1COc2cc3c(cc2C1=O)OC1CCCN1C3=O (configuration not stated) | 4.96 | Activity (Rattus norvegicus [4]): 19% |
| 0.2 µM |  | CCN1COc2cc3c(cc2C1=O)OC1CCCN1C3=O (configuration not stated) | 4.70 | Activity (Rattus norvegicus [4]): 17% |
| 0.24 µM | 3 | O=C1c2cc3c(cc2OCN1CCc1ccncc1)C(=O)N1CCCC1O3 (configuration not stated) | 4.37 | Activity (Rattus norvegicus [4]): 15% |
| 0.2 µM | 15 | O=C1c2cc3c(cc2OCN1CCc1cccnc1)C(=O)N1CCCC1O3 (configuration not stated) | 5.18 |  |
| 0.38 µM |  | CN(CCN1COc2cc3c(cc2C1=O)OC1CCCN1C3=O)S(C)(=O)=O (configuration not stated) | 4.51 | Activity (Rattus norvegicus [4]): 8% |
| 0.06 µM | 7 | N#CSCCN1COc2cc3c(cc2C1=O)OC1CCCN1C3=O (configuration not stated) | 6.00 |  |
| 0.8 µM | 7 | O=C1c2cc3c(cc2OCN1CCn1nccn1)C(=O)N1CCCC1O3 (configuration not stated) | 4.21 |  |
| 1.1 µM |  | NC(=O)CCN1COc2cc3c(cc2C1=O)OC1CCCN1C3=O (configuration not stated) | 4.29 | Activity (Rattus norvegicus [5]): 6% |
| 0.05 µM | 11 | N#CCCCN1COc2cc3c(cc2C1=O)OC1CCCN1C3=O (configuration not stated) | 5.17 |  |
